Test [1] concerns the target Vascular endothelial growth factor receptor (Homo sapiens, UniProt P17948+P35916+P35968). The test is described as follows: Inhibition of VEGF-stimulated human umbilical vein endothelial cell proliferation. Format: functional, cell-based. In outline:
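HUVECs under passage 3, plated 2 × 10^3/well in minimal medium with 1% heat-inactivated FBS on collagen IV; after 24 h, VEGF 80 ng/mL and serial compound dilutions; 3H-thymidine pulse (0.5 µCi) at 48 h for 24 h. IC50 as concentration halving thymidine uptake relative to untreated VEGF-stimulated cells.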

Test [2] concerns the target Vascular endothelial growth factor receptor 2 (Homo sapiens, UniProt P35968). Nature of the test: In vitro inhibition of Vascular endothelial growth factor receptor 2.
A short description of test [3]: Compound was tested for its inhibitory effect on the proliferation of the colon adenocarcinoma cell line DiFi. As to conditions: Homo sapiens.
Test [4] addresses Epidermal growth factor receptor (Homo sapiens, UniProt P00533). The test is described as follows: In vitro inhibition of Epidermal growth factor receptor.
Test [5] deals with Epidermal growth factor receptor and ErbB2 (HER1 and HER2) (Homo sapiens, UniProt P04626+P00533). The test is described as follows: Inhibition of EGF-stimulated human umbilical vein endothelial cell proliferation. It is filed as functional, cell-based. An outline of the steps:
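Primary HUVECs (passage ≤3) seeded 2 × 10^3/well on collagen IV in minimal medium, 1% heat-inactivated FBS, 24 h; compound dilutions added with EGF 5 ng/mL; 48 h later 3H-thymidine 0.5 µCi, further 24 h. IC50 = concentration giving 50% less tritium incorporation than untreated EGF-stimulated cells, from dose-response curves.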

Epidermal growth factor receptor, sequence (P00533 whole entry): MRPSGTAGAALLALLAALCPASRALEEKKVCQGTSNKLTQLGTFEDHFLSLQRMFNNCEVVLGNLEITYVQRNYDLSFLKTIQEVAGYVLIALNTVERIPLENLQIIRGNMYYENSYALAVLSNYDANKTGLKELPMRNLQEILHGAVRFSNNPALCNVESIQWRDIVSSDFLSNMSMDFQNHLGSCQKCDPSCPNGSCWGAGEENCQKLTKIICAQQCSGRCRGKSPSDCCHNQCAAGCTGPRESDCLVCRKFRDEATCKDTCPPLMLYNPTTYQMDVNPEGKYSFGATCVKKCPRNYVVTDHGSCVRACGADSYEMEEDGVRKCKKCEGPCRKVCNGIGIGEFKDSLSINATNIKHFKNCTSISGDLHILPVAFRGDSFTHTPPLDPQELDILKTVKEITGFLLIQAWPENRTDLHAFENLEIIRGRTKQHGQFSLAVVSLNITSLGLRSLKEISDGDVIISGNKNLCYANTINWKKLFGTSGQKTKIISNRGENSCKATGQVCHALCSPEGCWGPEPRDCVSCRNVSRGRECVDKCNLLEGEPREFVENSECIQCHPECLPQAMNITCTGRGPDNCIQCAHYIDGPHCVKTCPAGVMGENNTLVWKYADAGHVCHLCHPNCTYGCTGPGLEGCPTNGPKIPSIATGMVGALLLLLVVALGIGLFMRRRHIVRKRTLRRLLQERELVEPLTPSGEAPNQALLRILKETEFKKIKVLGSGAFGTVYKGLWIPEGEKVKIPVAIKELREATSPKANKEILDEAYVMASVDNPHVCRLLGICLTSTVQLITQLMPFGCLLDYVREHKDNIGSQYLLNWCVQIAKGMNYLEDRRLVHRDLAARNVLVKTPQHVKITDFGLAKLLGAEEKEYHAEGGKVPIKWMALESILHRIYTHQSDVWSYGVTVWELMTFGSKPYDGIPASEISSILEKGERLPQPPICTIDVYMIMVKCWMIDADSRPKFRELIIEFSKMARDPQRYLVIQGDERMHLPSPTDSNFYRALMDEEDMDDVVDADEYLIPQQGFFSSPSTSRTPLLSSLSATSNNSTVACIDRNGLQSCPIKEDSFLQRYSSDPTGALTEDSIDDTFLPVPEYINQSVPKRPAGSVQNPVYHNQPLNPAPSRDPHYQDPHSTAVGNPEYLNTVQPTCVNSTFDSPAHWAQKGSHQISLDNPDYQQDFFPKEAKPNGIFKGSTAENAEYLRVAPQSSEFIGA
Vascular endothelial growth factor receptor 2, sequence (P35968 whole entry): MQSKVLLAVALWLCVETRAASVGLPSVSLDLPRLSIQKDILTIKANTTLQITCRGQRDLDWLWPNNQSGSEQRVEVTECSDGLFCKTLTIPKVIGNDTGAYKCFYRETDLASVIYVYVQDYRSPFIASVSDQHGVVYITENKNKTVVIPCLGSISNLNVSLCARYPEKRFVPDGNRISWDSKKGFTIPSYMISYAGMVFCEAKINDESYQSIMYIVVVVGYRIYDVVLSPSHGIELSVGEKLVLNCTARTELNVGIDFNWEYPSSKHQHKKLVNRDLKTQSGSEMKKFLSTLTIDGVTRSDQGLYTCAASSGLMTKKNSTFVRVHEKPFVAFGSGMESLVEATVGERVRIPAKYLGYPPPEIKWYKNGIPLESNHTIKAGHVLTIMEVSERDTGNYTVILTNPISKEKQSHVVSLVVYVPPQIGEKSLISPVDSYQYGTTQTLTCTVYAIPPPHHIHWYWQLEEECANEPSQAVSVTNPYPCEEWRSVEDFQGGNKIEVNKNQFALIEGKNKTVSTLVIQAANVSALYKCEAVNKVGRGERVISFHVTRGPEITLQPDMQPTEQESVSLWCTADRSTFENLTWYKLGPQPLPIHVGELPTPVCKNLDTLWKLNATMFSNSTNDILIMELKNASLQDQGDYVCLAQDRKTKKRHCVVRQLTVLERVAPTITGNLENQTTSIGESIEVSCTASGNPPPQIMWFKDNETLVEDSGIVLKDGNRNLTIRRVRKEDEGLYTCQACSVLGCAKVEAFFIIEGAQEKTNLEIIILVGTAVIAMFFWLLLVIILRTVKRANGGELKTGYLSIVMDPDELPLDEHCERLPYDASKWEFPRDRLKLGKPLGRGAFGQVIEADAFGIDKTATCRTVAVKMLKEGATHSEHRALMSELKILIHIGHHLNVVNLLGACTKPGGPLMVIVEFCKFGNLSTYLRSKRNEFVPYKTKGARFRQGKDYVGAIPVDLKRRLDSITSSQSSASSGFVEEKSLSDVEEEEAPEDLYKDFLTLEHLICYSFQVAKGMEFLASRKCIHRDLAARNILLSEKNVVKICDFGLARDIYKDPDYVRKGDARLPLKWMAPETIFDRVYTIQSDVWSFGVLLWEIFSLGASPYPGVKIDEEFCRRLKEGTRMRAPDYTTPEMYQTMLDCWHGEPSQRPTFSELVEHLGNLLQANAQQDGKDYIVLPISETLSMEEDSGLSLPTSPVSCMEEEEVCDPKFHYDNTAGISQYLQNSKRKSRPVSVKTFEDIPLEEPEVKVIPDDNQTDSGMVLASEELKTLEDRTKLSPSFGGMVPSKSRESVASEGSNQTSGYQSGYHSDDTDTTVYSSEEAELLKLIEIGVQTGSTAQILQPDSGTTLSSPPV

Usually IC50 stands for the concentration that gives 50% inhibition. High values mean a need for much substance, low ones inhibition by little substance. Take `Cc1cc2c(Nc3ccc(C)c(O)c3)ncnn2c1`: the half-inhibitory concentration (IC50) in test [1] was 213 nM; in test [2] it was 400 nM; in test [3] it was over 10000 nM; in test [4], 650 nM; in test [5], 644 nM.

As for `Cc1ccc(Nc2ncnn3cccc23)cc1O`, the IC50 in test [1] was found to be 360 nM; in test [2], 1440 nM; in test [3], 10000 nM; in test [4] it was 510 nM.

Turning to `Fc1ccc(Nc2ncnn3cccc23)cc1Cl`, the concentration for half-maximal inhibition (IC50) in test [1] was over 2500 nM; in test [2] it was over 10000 nM; in test [3], 1840 nM; in test [4] it was 110 nM; in test [5], 345 nM.

`Cc1cc2c(Nc3ccc(F)c(Cl)c3)ncnn2c1`: the IC50 in test [1] was over 2500 nM; in test [2] it was over 2000 nM; in test [3] it was 1600 nM; in test [4], 150 nM; in test [5], 509 nM.

Consider `Cc1ccn2ncnc(Nc3ccc(F)c(Cl)c3)c12`, for which the IC50 was over 2500 nM in test [1]; over 10000 nM in test [2]; 3060 nM in test [3]; 100 nM in test [4]; 602 nM in test [5].

Regarding `Cc1ccc(Nc2ncnn3cc(C)c(C)c23)cc1O`, the 50% inhibitory concentration (IC50) is 310 nM in test [1], 20 nM in test [2], over 10000 nM in test [3] and 200 nM in test [4].

For the molecule `Cc1ccc(Nc2ncnn3c(C)ccc23)cc1O`, the half-maximal inhibitory concentration (IC50) is 477 nM in test [1]; over 10000 nM in test [2]; over 10000 nM in test [3]; 29400 nM in test [4]; 101 nM in test [5].

Take `Cc1ccc(Nc2ncnn3ccc(C)c23)cc1O`: the half-maximal inhibitory concentration (IC50) was 98 nM in test [1]; 60 nM in test [2]; over 10000 nM in test [3]; 340 nM in test [4]; 270 nM in test [5].

`Cc1ccc2c(Nc3ccc(F)c(Cl)c3)ncnn12`: the IC50 in test [1] is over 2500 nM; in test [2] it was over 2000 nM; in test [3], over 10000 nM; in test [4] it was 3250 nM; in test [5], over 2500 nM.

Source of the values: ChEMBL document CHEMBL1138664, “Discovery of the pyrrolo[2,1-f][1,2,4]triazine nucleus as a new kinase inhibitor template” (J Med Chem, 2004).
